ChEMBL document CHEMBL1131572, “A potent, orally bioavailable benzazepinone growth hormone secretagogue” (1998)
pEC50: −log10 of the molar value.

Species: Rattus norvegicus
Assay: In vitro growth hormone (GH) releasing activity in rat primary pituitary cells.
Assay type: functional
Details: Pituitary gland cell, read-out: ED50 (the source's name)
Outline: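 Rat anterior pituitaries dispersed with 0.2% collagenase and 0.2% hyaluronidase, then cultured 3–4 days at 37 °C, 5% CO₂, in DMEM with 10% horse serum and 2.5% FBS. Cells washed in medium with 25 mM HEPES pH 7.4, then exposed in quadruplicate to serially diluted agents (final 1% DMSO) for 15 min at 37 °C. Medium GH measured by double-antibody RIA; ED₅₀ = dose giving 50% maximal GH release.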

**Q.** How did the pEC50 turn out when `CC(C)(N)C(=O)N[C@@H]1CCc2ccccc2N(Cc2ccc(-c3ccccc3-c3nn[nH]n3)cc2)C1=O` was run?
**A.** The pEC50 was 7.52.

**Q.** `CN(C)C(=O)NCc1ccccc1-c1ccc(CN2C(=O)[C@H](NC(=O)C(C)(C)N)CCc3ccccc32)cc1` was tested. Which pEC50 did it give?
**A.** The pEC50 was 7.22.

**Q.** With `CNC(=O)NCc1ccccc1-c1ccc(CN2C(=O)[C@H](NC(=O)CC(C)(C)N)CCc3ccccc32)cc1` as the compound, how does the pEC50 read?
**A.** Its pEC50 is 8.22.

**Q.** With `CC(C)(N)C(=O)N[C@@H]1CCc2ccccc2N(Cc2ccc(-c3ccccc3CNC(=O)NCCO)cc2)C1=O` as the compound, how does the pEC50 read?
**A.** Its pEC50 is 8.70.

**Q.** With `CCNC(=O)NCc1ccccc1-c1ccc(CN2C(=O)[C@H](NC(=O)C(C)(C)N)CCc3ccccc32)cc1` as the compound, how does the pEC50 read?
**A.** The pEC50 was 8.22.

**Q.** How did the pEC50 turn out when `CCCNC(=O)NCc1ccccc1-c1ccc(CN2C(=O)[C@H](NC(=O)C(C)(C)N)CCc3ccccc32)cc1` was run?
**A.** Its pEC50 is 6.84.

**Q.** With `CC(C)NC(=O)NCc1ccccc1-c1ccc(CN2C(=O)[C@H](NC(=O)C(C)(C)N)CCc3ccccc32)cc1` as the compound, how does the pEC50 read?
**A.** The pEC50 was 6.57.

**Q.** With `CC(C)(N)C(=O)N[C@@H]1CCc2ccccc2N(Cc2ccc(-c3ccccc3CNC(=O)NC3CC3)cc2)C1=O` as the compound, how does the pEC50 read?
**A.** Its pEC50 is 7.35.

**Q.** With `CC(C)(N)CC(=O)N[C@@H]1CCc2ccccc2N(Cc2ccc(-c3ccccc3-c3nn[nH]n3)cc2)C1=O` as the compound, how does the pEC50 read?
**A.** The pEC50 was 7.22.

**Q.** How did the pEC50 turn out when `CNC(=O)NCCc1ccccc1-c1ccc(CN2C(=O)[C@H](NC(=O)C(C)(C)N)CCc3ccccc32)cc1` was run?
**A.** Its pEC50 is 7.40.

**Q.** With `CC(C)(N)C(=O)N[C@@H]1CCc2ccccc2N(Cc2ccc(-c3ccccc3CNC(=O)NCc3ccccc3)cc2)C1=O` as the compound, how does the pEC50 read?
**A.** The pEC50 was 6.41.

**Q.** How did the pEC50 turn out when `CC(C)(N)C(=O)N[C@@H]1CCc2ccccc2N(Cc2ccc(-c3ccccc3CNC(N)=O)cc2)C1=O` was run?
**A.** Its pEC50 is 7.68.

**Q.** How did the pEC50 turn out when `CNC(=O)Nc1ccccc1-c1ccc(CN2C(=O)[C@H](NC(=O)CC(C)(C)N)CCc3ccccc32)cc1` was run?
**A.** The pEC50 was 7.30.

**Q.** `CC(C)(N)CC(=O)N[C@@H]1CCc2ccccc2N(Cc2ccc(-c3ccccc3C(N)=O)cc2)C1=O` was tested. Which pEC50 did it give?
**A.** Its pEC50 is 7.10.

**Q.** `CC(C)(N)CC(=O)N[C@@H]1CCc2ccccc2N(Cc2ccc(-c3ccccc3CN)cc2)C1=O` was tested. Which pEC50 did it give?
**A.** Its pEC50 is less than 6.00.

**Q.** `CNC(=O)NCc1ccccc1-c1ccc(CN2C(=O)[C@H](NC(=O)C(C)(C)N)CCc3ccccc32)cc1` was tested. Which pEC50 did it give?
**A.** The pEC50 was 9.00.

**Q.** With `CC(=O)NCc1ccccc1-c1ccc(CN2C(=O)[C@H](NC(=O)CC(C)(C)N)CCc3ccccc32)cc1` as the compound, how does the pEC50 read?
**A.** Its pEC50 is 6.70.
